The test system of data set [1] is Staphylococcus aureus. The experiment in a line: Antibacterial activity against wild type Staphylococcus aureus Newman infected in BALB/c mouse assessed as decrease in bacterial survival in mouse liver at 0.1 mg, ip bid administered 4.5 days after 6 hrs bacterial infection measured after 90 hrs relative to control. The data set is classed as functional.
In data set [2] the target is T1, 4,4'-diapophytoene desaturase (4,4'-diaponeurosporene-forming) (Staphylococcus aureus (strain Newman)) (UniProt O07855).
T1 sequence (whole entry): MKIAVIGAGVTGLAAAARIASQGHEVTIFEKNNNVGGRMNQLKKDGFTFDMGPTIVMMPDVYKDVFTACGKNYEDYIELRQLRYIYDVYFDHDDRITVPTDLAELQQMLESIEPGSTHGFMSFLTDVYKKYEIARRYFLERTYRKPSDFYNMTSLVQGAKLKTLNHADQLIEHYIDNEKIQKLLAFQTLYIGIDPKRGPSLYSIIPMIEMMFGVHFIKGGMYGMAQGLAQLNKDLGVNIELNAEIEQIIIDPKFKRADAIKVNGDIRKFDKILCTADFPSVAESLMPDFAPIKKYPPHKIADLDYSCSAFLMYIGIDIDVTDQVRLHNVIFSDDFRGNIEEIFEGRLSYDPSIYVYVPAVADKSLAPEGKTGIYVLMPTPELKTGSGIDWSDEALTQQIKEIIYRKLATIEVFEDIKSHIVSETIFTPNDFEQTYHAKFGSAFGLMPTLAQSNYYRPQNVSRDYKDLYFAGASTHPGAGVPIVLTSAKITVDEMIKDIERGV
The experiment in a line: Inhibition of CrtN in methicillin-resistant Staphylococcus aureus USA400 MW2 assessed as bacterial survival after 6 hrs by human whole blood killing assay (reference value: 23.33%). The method, boiled down:
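Overnight cultures spun, resuspended in sterile PBS at 1 × 10⁷ CFU/mL, then mixed 1:10 with fresh whole blood from healthy human volunteers (final 1 × 10⁶ CFU/mL). Incubated 6 h at 37 °C; surviving CFU counted by plating dilutions on TSA. Two independent experiments.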

The nature of data set [3]: Solubility of the compound in water by UV analysis. The data set is classed as physicochemical.
Data set [4] has as its system Staphylococcus aureus. Briefly: Antibacterial activity against methicillin/linezolid-resistant Staphylococcus aureus NRS271 infected in BALB/c mouse assessed as decrease in bacterial survival in mouse liver at 0.1 to 0.4 mg, ip bid administered 4.5 days after 6 hrs bacterial infection measured after 90 hrs. The data set is classed as functional, organism-based. A digest of the protocol: (§1)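 6–8-week-old female BALB/c mice (SPF) dosed intraperitoneally twice daily over 4.5 d at 0.1 or 0.4 mg/bid. Pre-treatment started before infection; post-treatment started 6 h after infection. Vancomycin and linezolid controls given as pre-treatment at 0.4 mg/bid. Retro-orbital inoculation: Mu50 1.1 × 10⁹ CFU, NRS271 1.8 × 10⁸ CFU. Kidneys and livers homogenised in PBS/0.01% Triton X-100 and plated on TSA for CFU.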

For data set [5], the target named is T2, 4,4'-diapophytoene desaturase (4,4'-diaponeurosporene-forming) (Staphylococcus aureus (strain Mu50 / ATCC 700699)) (UniProt Q99R76).
T2 sequence (whole entry): T1 sequence (whole entry)
Briefly: Inhibition of CrtN in vancomycin-intermediate methicillin-resistant Staphylococcus aureus Mu50 assessed as bacterial survival at 1 uM after 24 hrs by H2O2 killing assay (reference value: 23.33%). To be noted: Staphylococcus aureus subsp. aureus Mu50.

The subject of data set [6] is Staphylococcus aureus. Briefly: Antibacterial activity against methicillin-resistant Staphylococcus aureus USA400 MW2 assessed as decrease in bacterial survival at 1 uM after 24 hrs by H2O2 killing assay. The format is functional, organism-based.
For data set [7], the target named is T1, 4,4'-diapophytoene desaturase (4,4'-diaponeurosporene-forming) (Staphylococcus aureus (strain Newman)). The experiment in a line: Inhibition of CrtN in wild type Staphylococcus aureus Newman assessed as decrease in bacterial survival after 6 hrs by human whole blood killing assay relative to control. To be noted: Staphylococcus aureus subsp. aureus str. Newman. The method, boiled down: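 Tubes were incubated 6 h at 37 °C, then serial dilutions were plated on TSA to count surviving CFU. Two independent experiments, compared against vehicle.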

For data set [8], the system named is Staphylococcus aureus. The experiment in a line: Antibacterial activity against wild type Staphylococcus aureus Newman infected in BALB/c mouse assessed as decrease in bacterial survival in mouse kidney at 0.1 to 0.4 mg, ip bid administered 4.5 days after 6 hrs bacterial infection measured after 90 hrs. The format is functional, organism-based. The method, boiled down:
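Female BALB/c mice, 6-8 weeks old, infected retro-orbitally with 2.2 × 10⁷ CFU S. aureus Newman. Intraperitoneal dosing in 12 intervals: pre-treatment groups received a total of 50 or 200 mg/kg starting before infection; post-treatment groups received a total of 39 or 156 mg/kg starting 6 h after infection. Vehicle was ddH₂O. At 90 h post-infection, liver or kidney was homogenized in PBS/0.01% Triton X-100 and plated on TSA for CFU.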

In data set [9] the test system is Staphylococcus aureus. The experiment in a line: Antibacterial activity against methicillin/linezolid-resistant Staphylococcus aureus NRS271 infected in BALB/c mouse assessed as decrease in bacterial survival in mouse liver at 0.1 to 0.4 mg, ip bid administered 4.5 days before 24 hrs bacterial infection measured after 90 hrs. The data set is classed as functional, organism-based. A digest of the protocol: as §1

Data set [10] deals with Staphylococcus aureus. Briefly: Antibacterial activity against vancomycin-intermediate methicillin-resistant Staphylococcus aureus Mu50 assessed as decrease in bacterial survival at 1 uM after 24 hrs by H2O2 killing assay. The format is functional, organism-based.
The target in data set [11] is T1, 4,4'-diapophytoene desaturase (4,4'-diaponeurosporene-forming) (Staphylococcus aureus (strain Newman)). Briefly: Inhibition of CrtN in wild type Staphylococcus aureus Newman assessed as decrease in bacterial survival at 1 uM after 24 hrs by H2O2 killing assay relative to control. To be noted: Staphylococcus aureus subsp. aureus str. Newman. The method, boiled down:
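Bacteria were grown 24 h at 37 °C in TSB with compound, DMSO vehicle or NAC, then washed twice in PBS. Each reaction held 4 × 10⁶ CFU with H₂O₂ at 1.5% final, shaken 30 min at 37 °C and 250 rpm, then quenched with 1000 U/mL catalase. Survival was counted as CFU on TSA. Two independent experiments.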

Data set [12] relates to Staphylococcus aureus. The experiment in a line: Antibacterial activity against vancomycin-intermediate methicillin-resistant Staphylococcus aureus Mu50 infected in BALB/c mouse assessed as decrease in bacterial survival in mouse liver at 0.1 to 0.4 mg, ip bid administered 4.5 days before 24 hrs bacterial infection measured after 90 hrs. The data set is classed as functional, organism-based. The method, boiled down: as §1

The test system of data set [13] is Staphylococcus aureus. The experiment in a line: Antibacterial activity against vancomycin-intermediate methicillin-resistant Staphylococcus aureus Mu50 infected in BALB/c mouse assessed as decrease in bacterial survival in mouse liver at 0.1 to 0.4 mg, ip bid administered 4.5 days after 6 hrs bacterial infection measured after 90 hrs. The format is functional, organism-based. The method, boiled down:
as §1

The subject of data set [14] is Staphylococcus aureus. The experiment in a line: Growth inhibition of methicillin-resistant Staphylococcus aureus USA400 MW2 at 0.2 mM incubated for overnight. The format is functional, organism-based. The method, boiled down: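 Overnight cultures washed in PBS and diluted in TSB to OD600 ~1.0. Inoculated to a final OD600 of about 0.05 into TSB containing compound (0.2 or 0.05 mM, from a 20 mM DMSO stock) or DMSO growth control, overlaid with paraffin wax. OD600 read every 30 min during overnight incubation at 37 °C.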

Data set [15] relates to Staphylococcus aureus. The experiment in a line: Inhibition of pigmentation in vancomycin-intermediate methicillin-resistant Staphylococcus aureus Mu50 after 48 hrs by spectrophotometric method. The data set is classed as functional, organism-based. Particulars: Mu50, 48 h. A digest of the protocol: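 Bacteria grown in 4 mL TSB for 48 h at 37 °C with compound serially diluted from DMSO, in duplicate; DMSO vehicle control and non-pigmented CrtN mutant as reference. Cells from 3 mL of culture washed twice with 0.01 M PBS and pigment extracted into methanol. Absorbance read at 450 nm; IC50 fitted from the concentration series.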

Activity calls are given as the source filed them. The calls are words filed in the database; no cut-off is given here.

By solubility is commonly meant how much of the substance goes into solution per volume. In general, IC50 refers to the point on the concentration scale where inhibition reaches its midpoint. Higher therefore signals weaker potency. Regarding `CN(C/C=C/C=C/c1ccc(C(F)(F)F)cc1F)Cc1ccc2c(c1)OCO2.Cl`, in the data set with Staphylococcus aureus [1], the Activity turned out to be 97.06%. The Survival in data set [2] turned out to be 0.93%; in data set [5] it was 2%. In addition, in data set [3], the concentration in solution (solubility) was 8690 µg/mL. Further, the result with Staphylococcus aureus [4], in the data set with Staphylococcus aureus [6], with Staphylococcus aureus [9] and with Staphylococcus aureus [10] was inactive. The figures for the fold change (FC) in [7] and in data set [11] were 10.9 and 11.7, respectively. Moreover, the outcome in the data set on Staphylococcus aureus [8], in the data set on Staphylococcus aureus [12] and in the data set on Staphylococcus aureus [13] was Active. For the same compound, the “growth inhibition (GI)” value in the data set with Staphylococcus aureus [14] is “inactive”. Further, in the data set on Staphylococcus aureus [15], the IC50 was 2.5 nM.

Values taken from ChEMBL document CHEMBL4145474, “Discovery of novel piperonyl derivatives as diapophytoene desaturase inhibitors for the treatment of methicillin-, vancomycin- and linezolid-resistant Staphylococcus aureus infections” (Eur J Med Chem, 2018).
